# Test results taken from ChEMBL document CHEMBL5678806, “NMS-P937, an orally available, specific small-molecule polo-like kinase 1 inhibitor with antitumor activity in solid and hematologic malignancies” (Mol Cancer Ther, 2012).
# What was measured:
# [1] = target: Inhibitor of nuclear factor kappa-B kinase subunit beta (Homo sapiens, UniProt O14920); experiment: Inhibition of IKK2 (unknown origin) in presence of [gamma-33P]ATP
# [2] = target: Serine/threonine-protein kinase NIM1 (Homo sapiens, UniProt Q8IY84); experiment: Inhibition of NIM1 (unknown origin) in presence of [gamma-33P]ATP
# Chain of Serine/threonine-protein kinase NIM1 (Q8IY84 whole entry): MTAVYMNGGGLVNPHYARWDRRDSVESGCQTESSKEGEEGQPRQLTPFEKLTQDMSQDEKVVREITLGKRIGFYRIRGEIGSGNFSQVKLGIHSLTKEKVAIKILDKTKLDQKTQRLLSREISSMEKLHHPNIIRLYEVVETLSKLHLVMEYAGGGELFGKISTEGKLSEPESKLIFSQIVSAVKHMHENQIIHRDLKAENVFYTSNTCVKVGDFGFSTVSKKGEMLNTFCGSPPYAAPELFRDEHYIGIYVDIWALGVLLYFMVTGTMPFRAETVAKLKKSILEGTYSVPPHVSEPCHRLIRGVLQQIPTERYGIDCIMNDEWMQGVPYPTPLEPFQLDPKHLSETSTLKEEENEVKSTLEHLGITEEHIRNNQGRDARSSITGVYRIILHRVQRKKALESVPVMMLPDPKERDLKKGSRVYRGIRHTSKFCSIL
# [3] = target: Non-receptor tyrosine-protein kinase TYK2 (Homo sapiens, UniProt P29597); experiment: Inhibition of TYK2 (unknown origin) in presence of [gamma-33P]ATP
# Chain of Non-receptor tyrosine-protein kinase TYK2 (P29597 whole entry, the tested form may be a part): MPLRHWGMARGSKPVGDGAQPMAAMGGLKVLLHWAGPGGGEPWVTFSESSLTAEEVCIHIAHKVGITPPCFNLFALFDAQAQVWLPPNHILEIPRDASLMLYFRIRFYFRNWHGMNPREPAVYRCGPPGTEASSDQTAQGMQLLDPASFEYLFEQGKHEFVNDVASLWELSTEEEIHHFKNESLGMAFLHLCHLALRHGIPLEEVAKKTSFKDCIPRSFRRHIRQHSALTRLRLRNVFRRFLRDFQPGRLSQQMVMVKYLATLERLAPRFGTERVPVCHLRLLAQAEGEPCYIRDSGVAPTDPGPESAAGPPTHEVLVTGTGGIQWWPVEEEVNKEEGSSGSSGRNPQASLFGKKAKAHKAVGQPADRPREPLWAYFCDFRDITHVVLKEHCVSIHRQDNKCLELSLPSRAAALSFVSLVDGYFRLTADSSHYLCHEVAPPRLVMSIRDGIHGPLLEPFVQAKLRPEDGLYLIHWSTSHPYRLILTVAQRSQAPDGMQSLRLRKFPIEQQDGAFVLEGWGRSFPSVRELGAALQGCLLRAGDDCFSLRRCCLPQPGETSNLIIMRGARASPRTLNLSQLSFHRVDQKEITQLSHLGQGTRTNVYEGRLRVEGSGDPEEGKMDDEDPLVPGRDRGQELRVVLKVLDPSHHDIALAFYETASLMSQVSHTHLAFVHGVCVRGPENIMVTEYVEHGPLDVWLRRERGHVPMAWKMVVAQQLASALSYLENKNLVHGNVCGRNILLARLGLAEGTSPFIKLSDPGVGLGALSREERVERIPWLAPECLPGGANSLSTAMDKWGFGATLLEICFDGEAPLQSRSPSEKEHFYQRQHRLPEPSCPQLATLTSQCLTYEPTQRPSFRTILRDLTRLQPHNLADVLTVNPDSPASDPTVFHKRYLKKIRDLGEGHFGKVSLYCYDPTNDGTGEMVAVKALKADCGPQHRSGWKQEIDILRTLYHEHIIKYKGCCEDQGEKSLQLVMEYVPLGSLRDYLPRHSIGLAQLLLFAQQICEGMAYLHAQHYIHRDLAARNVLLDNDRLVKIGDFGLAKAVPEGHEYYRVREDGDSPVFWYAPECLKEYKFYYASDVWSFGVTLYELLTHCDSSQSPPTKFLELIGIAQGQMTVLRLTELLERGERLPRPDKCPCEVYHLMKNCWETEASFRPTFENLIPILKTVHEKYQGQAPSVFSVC
# [4] = target: Calcium/calmodulin-dependent protein kinase type II subunit gamma (Homo sapiens) (UniProt Q13555); experiment: Inhibition of N-terminal 6His-tagged recombinant human CaMKIIgamma (1 to 330 residues) expressed in baculovirus infected Sf21 cells assessed as residual activity at 0.1 uM relative to control
# Chain of Calcium/calmodulin-dependent protein kinase type II subunit gamma (Homo sapiens) (Q13555 whole entry, the tested form may be a part): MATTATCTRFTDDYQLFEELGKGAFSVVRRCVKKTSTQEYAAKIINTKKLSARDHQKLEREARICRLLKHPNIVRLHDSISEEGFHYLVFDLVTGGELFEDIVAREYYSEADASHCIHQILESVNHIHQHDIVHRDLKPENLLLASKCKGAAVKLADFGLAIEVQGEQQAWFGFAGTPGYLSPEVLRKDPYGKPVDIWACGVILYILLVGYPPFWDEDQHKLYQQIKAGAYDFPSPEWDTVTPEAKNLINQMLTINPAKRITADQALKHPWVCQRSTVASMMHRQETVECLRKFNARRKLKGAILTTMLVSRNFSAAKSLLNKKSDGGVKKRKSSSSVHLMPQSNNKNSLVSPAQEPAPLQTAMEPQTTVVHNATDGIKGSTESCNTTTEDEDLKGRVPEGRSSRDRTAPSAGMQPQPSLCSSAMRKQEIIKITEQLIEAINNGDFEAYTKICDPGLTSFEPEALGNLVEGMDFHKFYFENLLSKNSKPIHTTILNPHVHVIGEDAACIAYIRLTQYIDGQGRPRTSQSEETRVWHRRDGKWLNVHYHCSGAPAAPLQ
# [5] = target: Dual specificity mitogen-activated protein kinase kinase 6 (Homo sapiens) (UniProt P52564); experiment: Inhibition of N-terminal maltose binding protein-tagged human MKK6 (4 to end residues) expressed in E. coli assessed as residual activity at 0.1 uM relative to control
# Chain of Dual specificity mitogen-activated protein kinase kinase 6 (Homo sapiens) (P52564 whole entry): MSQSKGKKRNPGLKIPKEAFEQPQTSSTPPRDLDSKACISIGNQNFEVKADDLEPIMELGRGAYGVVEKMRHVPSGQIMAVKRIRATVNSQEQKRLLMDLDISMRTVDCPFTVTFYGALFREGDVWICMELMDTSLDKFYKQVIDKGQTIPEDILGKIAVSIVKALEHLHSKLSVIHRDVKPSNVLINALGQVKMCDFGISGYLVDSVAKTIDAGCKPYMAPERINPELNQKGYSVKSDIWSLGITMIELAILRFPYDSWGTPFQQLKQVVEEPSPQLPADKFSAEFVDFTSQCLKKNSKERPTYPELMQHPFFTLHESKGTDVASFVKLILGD
# [6] = target: cAMP-dependent protein kinase (PKA) (Homo sapiens) (UniProt P22694+P17612+P22612); experiment: Inhibition of recombinant human full-length PKA expressed in E.coli BL21 (DE3) pLysS cells assessed as residual activity at 0.1 uM relative to control
# [7] = target: Ribosomal protein S6 kinase alpha-1 (Rattus norvegicus) (UniProt Q63531); experiment: Inhibition of N-terminal His6 and HA (YPYDV PDYA) tagged recombinant full-length (1 to end residues) rat Rsk1 expressed in baculovirus infected Sf21 cells assessed as residual activity at 0.1 uM relative to control
# Chain of Ribosomal protein S6 kinase alpha-1 (Rattus norvegicus) (Q63531 whole entry): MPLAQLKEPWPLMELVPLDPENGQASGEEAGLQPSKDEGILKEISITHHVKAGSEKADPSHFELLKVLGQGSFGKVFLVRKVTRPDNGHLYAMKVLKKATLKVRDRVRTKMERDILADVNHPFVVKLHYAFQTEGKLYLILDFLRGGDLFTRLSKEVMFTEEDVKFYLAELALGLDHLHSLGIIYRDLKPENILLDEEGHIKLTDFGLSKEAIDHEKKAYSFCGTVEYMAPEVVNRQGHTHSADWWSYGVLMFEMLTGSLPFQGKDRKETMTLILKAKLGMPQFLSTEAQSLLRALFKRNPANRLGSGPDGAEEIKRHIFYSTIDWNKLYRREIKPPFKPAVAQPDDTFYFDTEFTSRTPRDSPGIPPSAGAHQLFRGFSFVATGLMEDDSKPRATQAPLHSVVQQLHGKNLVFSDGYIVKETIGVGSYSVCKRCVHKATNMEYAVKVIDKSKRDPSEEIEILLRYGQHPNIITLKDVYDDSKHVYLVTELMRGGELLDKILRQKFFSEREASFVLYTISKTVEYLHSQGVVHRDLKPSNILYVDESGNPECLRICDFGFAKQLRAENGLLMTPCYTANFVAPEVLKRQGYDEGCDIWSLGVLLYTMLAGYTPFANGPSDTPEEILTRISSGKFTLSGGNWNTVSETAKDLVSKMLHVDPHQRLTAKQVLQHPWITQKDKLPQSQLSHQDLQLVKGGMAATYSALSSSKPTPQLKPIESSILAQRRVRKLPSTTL
# [8] = tested on: Angiopoietin-1 receptor (Homo sapiens), Q02763 [R849W]; experiment: Inhibition of N-terminal His6-tagged recombinant human Tie2 (771 to end residues) R849W mutant expressed in baculovirus infected Sf21 cells assessed as residual activity at 0.1 uM relative to control
# Chain of Angiopoietin-1 receptor (Homo sapiens), Q02763 [R849W] (Q02763 whole entry R849W): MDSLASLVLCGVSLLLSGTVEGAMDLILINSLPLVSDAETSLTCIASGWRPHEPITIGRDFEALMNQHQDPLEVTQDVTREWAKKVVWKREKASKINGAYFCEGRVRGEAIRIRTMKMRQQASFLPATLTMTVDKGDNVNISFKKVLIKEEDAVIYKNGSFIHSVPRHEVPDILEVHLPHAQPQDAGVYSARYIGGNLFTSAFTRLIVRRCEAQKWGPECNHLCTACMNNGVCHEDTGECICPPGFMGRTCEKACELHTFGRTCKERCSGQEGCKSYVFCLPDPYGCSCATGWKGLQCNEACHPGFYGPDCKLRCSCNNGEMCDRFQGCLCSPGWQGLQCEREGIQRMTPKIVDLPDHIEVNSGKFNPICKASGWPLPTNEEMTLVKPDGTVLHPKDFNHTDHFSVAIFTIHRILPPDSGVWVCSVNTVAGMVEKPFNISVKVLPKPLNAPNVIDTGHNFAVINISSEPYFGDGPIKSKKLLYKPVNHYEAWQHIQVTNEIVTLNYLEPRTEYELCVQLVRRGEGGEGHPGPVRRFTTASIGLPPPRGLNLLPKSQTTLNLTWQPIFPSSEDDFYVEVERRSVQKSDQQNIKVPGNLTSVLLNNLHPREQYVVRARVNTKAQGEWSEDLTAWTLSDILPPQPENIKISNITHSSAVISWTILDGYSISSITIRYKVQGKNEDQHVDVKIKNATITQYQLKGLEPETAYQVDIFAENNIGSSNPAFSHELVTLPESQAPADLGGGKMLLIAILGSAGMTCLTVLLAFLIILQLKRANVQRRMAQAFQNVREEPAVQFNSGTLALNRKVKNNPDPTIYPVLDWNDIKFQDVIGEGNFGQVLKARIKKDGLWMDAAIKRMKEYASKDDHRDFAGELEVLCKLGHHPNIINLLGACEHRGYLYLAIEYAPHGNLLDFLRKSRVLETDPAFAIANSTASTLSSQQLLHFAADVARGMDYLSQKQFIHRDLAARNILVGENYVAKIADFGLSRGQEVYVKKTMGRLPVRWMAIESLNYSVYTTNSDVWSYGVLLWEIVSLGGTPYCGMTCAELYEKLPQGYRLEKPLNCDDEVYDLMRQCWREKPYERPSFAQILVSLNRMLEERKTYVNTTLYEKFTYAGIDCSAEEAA
# [9] = target: ALK tyrosine kinase receptor (Homo sapiens) (UniProt Q9UM73); experiment: Inhibition of N-terminal His6-tagged recombinant human ALK (1058 to end residues) expressed in baculovirus infected Sf21 cells assessed as residual activity at 1 uM relative to control
# [10] = target: Cytoplasmic tyrosine-protein kinase BMX (Homo sapiens) (UniProt P51813); experiment: Inhibition of recombinant human Bmx assessed as residual activity at 1 uM relative to control
# Chain of Cytoplasmic tyrosine-protein kinase BMX (Homo sapiens) (P51813 whole entry): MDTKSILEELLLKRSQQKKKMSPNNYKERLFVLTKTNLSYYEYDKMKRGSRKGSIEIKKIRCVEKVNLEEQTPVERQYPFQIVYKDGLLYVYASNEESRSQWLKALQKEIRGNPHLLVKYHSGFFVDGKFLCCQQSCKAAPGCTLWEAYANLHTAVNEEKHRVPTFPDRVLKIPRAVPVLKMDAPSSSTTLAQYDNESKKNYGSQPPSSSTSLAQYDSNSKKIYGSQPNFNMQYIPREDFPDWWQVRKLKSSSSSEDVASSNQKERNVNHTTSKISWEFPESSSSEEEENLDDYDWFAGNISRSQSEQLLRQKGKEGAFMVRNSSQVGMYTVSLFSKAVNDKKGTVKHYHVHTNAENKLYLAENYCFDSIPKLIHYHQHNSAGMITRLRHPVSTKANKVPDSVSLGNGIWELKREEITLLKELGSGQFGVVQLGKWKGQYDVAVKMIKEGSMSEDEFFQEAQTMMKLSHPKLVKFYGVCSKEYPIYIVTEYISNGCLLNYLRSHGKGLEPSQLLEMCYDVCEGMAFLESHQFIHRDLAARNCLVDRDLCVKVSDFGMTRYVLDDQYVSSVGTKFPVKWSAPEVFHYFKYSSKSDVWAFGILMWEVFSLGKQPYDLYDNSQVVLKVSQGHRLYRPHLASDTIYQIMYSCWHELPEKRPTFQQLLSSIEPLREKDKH
# [11] = target: Ephrin type-B receptor 1 (Homo sapiens) (UniProt P54762); experiment: Inhibition of N-terminal 6His-tagged recombinant human EphB1 (564 to end residues) expressed in baculovirus infected Sf21 cells assessed as residual activity at 1 uM relative to control
# [12] = target: Ribosomal protein S6 kinase alpha-2 (Homo sapiens) (UniProt Q15349); experiment: Inhibition of N-terminal His6-tagged recombinant full-length human Rsk3 expressed in Sf21 cells assessed as residual activity at 1 uM relative to control
# [13] = target: Mitogen-activated protein kinase 11 (Homo sapiens) (UniProt Q15759); experiment: Inhibition of N-terminal GST fusion protein corresponding to full-length human SAPK2b expressed in E. coli assessed as residual activity at 1 uM relative to control
# [14] = tested on: HCC1419; experiment: Antiproliferative activity against human HCC1419 cells assessed as inhibition of cell growth incubated for 72 hrs by cell-titer glo assay; type: functional, cell-based; conditions: HCC1419, 72 h
# Summary of the method: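 Cells seeded at 10,000–30,000/cm² (adherent) or 100,000/mL (nonadherent) in medium with 10% fetal calf serum; after 24 h, treated in duplicate with serial dilutions for 72 h. Viable cell number read by CellTiter-Glo luminescence; IC50 from sigmoidal fit; at least two independent experiments.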
# [15] = tested on: SW-620; experiment: Antiproliferative activity against human SW620 cells assessed as inhibition of cell growth incubated for 72 hrs by cell-titer glo assay; type: functional, cell-based; conditions: SW-620, 72 h
# [16] = tested on: 786-0; experiment: Antiproliferative activity against human 786-0 cells assessed as inhibition of cell growth incubated for 72 hrs by cell-titer glo assay; type: functional, cell-based; conditions: 786-0, 72 h
# Summary of the method: (§1)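 Cells seeded 10,000–30,000/cm² (adherent) or 100,000/mL (suspension) in medium with 10% fetal calf serum; after 24 h treated in duplicate with serial dilutions for 72 h. Viable cells read by CellTiter-Glo luminescence; IC50 from sigmoidal fit; at least two independent experiments.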
# [17] = tested on: ACHN; experiment: Antiproliferative activity against human ACHN cells assessed as inhibition of cell growth incubated for 72 hrs by cell-titer glo assay; type: functional, cell-based; summary of the method: as §1
# [18] = tested on: NCI-H1437; experiment: Antiproliferative activity against human NCI-H1437 cells assessed as inhibition of cell growth incubated for 72 hrs by cell-titer glo assay; type: functional, cell-based; conditions: NCI-H1437, 72 h
# Summary of the method: (§2)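 Cells from ATCC or ECACC, kept in supplier-recommended medium with 1% penicillin-streptomycin at 37°C, 5% CO₂. Seeded at 10,000–30,000/cm² (adherent) or 100,000/mL (nonadherent) in medium with 10% fetal calf serum. Dosed after 24 h in duplicate with serial dilutions. Viable cells read by CellTiter-Glo 72 h later. IC50 from sigmoidal fit. At least two independent experiments.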
# [19] = tested on: NCI-H322M; experiment: Antiproliferative activity against human NCI-H322M cells assessed as inhibition of cell growth incubated for 72 hrs by cell-titer glo assay; type: functional, cell-based; summary of the method: as §2
# [20] = tested on: NCI-H146; experiment: Antiproliferative activity against human NCI-H146 cells assessed as inhibition of cell growth incubated for 72 hrs by cell-titer glo assay; type: functional, cell-based; conditions: NCI-H146, 72 h; summary of the method: as §2
# [21] = tested on: OVCAR-3; experiment: Antiproliferative activity against human OVCAR-3 cells assessed as inhibition of cell growth incubated for 72 hrs by cell-titer glo assay; type: functional, cell-based; conditions: OVCAR-3, 72 h; summary of the method: as §2
# [22] = Antiproliferative activity against human TF-1a cells assessed as inhibition of cell growth incubated for 72 hrs by cell-titer glo assay; type: functional, cell-based
# [23] = AUC in Beagle dog at 5 mg/kg, po by LC-MS analysis; type: ADME, organism-based, Canis lupus familiaris; conditions: in vivo
# [24] = Oral bioavailability in Sprague-Dawley rat at 10 mg/kg by LC-MS analysis; type: ADME, organism-based; conditions: in vivo
# [25] = tested on: HCT-116; experiment: Antitumor activity against human HCT-116 cells xenografted in nu/nu mouse assessed as tumor growth inhibition at 45 mg/kg, iv administered for 3 days relative to control; type: functional; conditions: HCT-116, 72 h, time 3 day, read-out: TGI
# [26] = Antitumor activity against human Acute myeloid leukemic cell xenografted in nu/nu mouse assessed as increase in median survival time at 120 mg/kg, po administered for 2 days and measured after 5 days (reference value: 36 days); type: functional, Leukemia cell; conditions: time 2 day
structure (smiles),measurement,setting,value
CN1CCN(c2ccc(OC(F)(F)F)c(Nc3ncc4c(n3)-c3c(c(C(N)=O)nn3CCO)CC4)c2)CC1 [ONVANSERTIB],IC50,[1],> 10000 nM
same,IC50,[2],> 10000 nM
same,IC50,[3],> 10000 nM
same,Activity,[4],123%
same,Activity,[5],131%
same,Activity,[6],141%
same,Activity,[7],113%
same,Activity,[8],74%
same,Activity,[9],133%
same,Activity,[10],85%
same,Activity,[11],75%
same,Activity,[12],84%
same,Activity,[13],146%
same,IC50,[14],42 nM
same,IC50,[15],37 nM
same,IC50,[16],129 nM
same,IC50,[17],429 nM
same,IC50,[18],39 nM
same,IC50,[19],183 nM
same,IC50,[20],339 nM
same,IC50,[21],41 nM
same,IC50,[22],1780 nM
same,AUC,[23],8.1 µM·h
same,F,[24],100%
same,inhibition in vivo at 45 mg/kg,[25],83%
same,Time,[26],50 days
